In test [1] the test system is Escherichia coli. Kind of test: Induction of plasmid pBR322 DNA cleavage assessed as concentration required to cleave 50% of DNA after 24 hrs by gel electrophoresis. Summed up: (§1)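 Supercoiled pBR322 (90% form I) diluted to 50 µg/mL (75 µM/bp) in pH 7.5 Tris 40 mM/EDTA 4 mM. Incubated 24 h at 37 °C, then run on agarose gel with ethidium bromide and viewed at 302 nm. Form I versus II+III quantified by densitometry after subtracting form II present in the control.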

The subject of test [2] is Escherichia coli. The test is described as follows: Induction of plasmid pBR322 DNA cleavage at 1 mM after 24 hrs by gel electrophoresis. Put shortly:
as §1

This passage reports CS50 and Activity results from ChEMBL document CHEMBL1142420, “Synthesis and DNA-cleaving activity of lactenediynes conjugated with DNA-complexing moieties” (2008).

Each structure is given as a SMILES string. Calls of active or inactive are those of the source. No cut-off for these calls is given here.

As for `CC(=O)O[C@@H]1C#C/C=C\C#CC[C@H]2C(=O)N(C(=O)NCc3cccc4ccccc34)[C@H]12`, the CS50 in the test on Escherichia coli [1] came out at 25 µM.

In the case of `CC(=O)O[C@H]1C#C/C=C\C#CC[C@H]2C(=O)N(C(=O)OC(C)(C)C)[C@H]12`, the CS50 with Escherichia coli [1] was determined as 30 µM.

Take `CC(=O)O[C@@H]1C#C/C=C\C#CC[C@H]2C(=O)N(C(=O)NCCc3ccc4ccccc4c3)[C@H]12`: in the test with Escherichia coli [1], the CS50 is 150 µM.

For the compound `CC(=O)O[C@@H]1C#C/C=C\C#CC[C@H]2C(=O)N(C(=O)NCc3ccccc3)[C@H]12`, in the test on Escherichia coli [1], the CS50 came out at 70 µM.

As to `CC(=O)O[C@@H]1C#C/C=C\C#CC[C@H]2C(=O)N(C(=O)Nc3ccc4ccccc4c3)[C@H]12`, in the test with Escherichia coli [1], the CS50 amounted to 200 µM.

Take `CC(=O)Nc1cc(C(=O)Nc2cc(C(=O)N(C)CCCCCNC(=O)N3C(=O)[C@@H]4CC#C/C=C\C#C[C@@H](OC(C)=O)[C@H]43)n(C)c2)n(C)c1`: in the test with Escherichia coli [1], the CS50 came out at 35 µM.

On to `CON1C(=O)[C@@H]2CC#C/C=C\C#CC(C)[C@H]21` (stereo partly drawn), for which the outcome in the test on Escherichia coli [2] was inactive.

As for `CC(=O)O[C@@H]1C#C/C=C\C#CC[C@H]2C(=O)N(C(=O)NCc3ccc4ccccc4c3)[C@H]12`, in the test on Escherichia coli [1], the CS50 amounted to 70 µM.

For the compound `CC(C)(C)OC(=O)N1C(=O)[C@@H]2CC#C/C=C\C#C[C@@H](OC(=O)CCc3cccc4ccccc34)[C@H]21`, the CS50 with Escherichia coli [1] came out at 80 µM.

For the compound `CC[C@@]1(O)C(=O)OCc2c1cc1n(c2=O)Cc2c-1nc1ccccc1c2/C=N/OCCNC(=O)CCNC(=O)N1C(=O)[C@@H]2CC#C/C=C\C#C[C@@H](OC(C)=O)[C@H]21`, in the test on Escherichia coli [1], the CS50 turned out to be 10 µM.

Take `CC(=O)O[C@@H]1C#C/C=C\C#CC[C@H]2C(=O)N(C(=O)NCCc3cccc4ccccc34)[C@H]12`: in the test on Escherichia coli [1], the CS50 came to 40 µM.

`CC(C)(C)OC(=O)N1C(=O)[C@@H]2CC#C/C=C\C#C[C@@H](OC(=O)Cc3cccc4ccccc34)[C@H]21`: in the test with Escherichia coli [1], the CS50 worked out at 80 µM.

On to `CC(=O)O[C@@H]1C#C/C=C\C#CC[C@H]2C(=O)N(C(=O)Nc3cccc4ccccc34)[C@H]12`, for which, in the test with Escherichia coli [1], the CS50 was 25 µM.

With `CC(=O)O[C@H]1C#C/C=C\C#CC[C@H]2C(=O)N(C(=O)NCc3cccc4ccccc34)[C@H]12`, the CS50 with Escherichia coli [1] is 25 µM.

In the case of `CCCCNC(=O)c1cc(NC(=O)c2cc(NC(=O)CCNC(=O)N3C(=O)[C@@H]4CC#C/C=C\C#C[C@@H](OC(C)=O)[C@H]43)n(C)c2)n(C)c1`, in the test on Escherichia coli [1], the CS50 turned out to be 15 µM.

`CC(C)(C)OC(=O)N1C(=O)[C@@H]2CC#C/C=C\C#C[C@@H](OC(=O)CCc3ccc4ccccc4c3)[C@H]21`: in the test on Escherichia coli [1], the CS50 came out at 150 µM.

Consider `CC(=O)O[C@@H]1C#C/C=C\C#CC[C@H]2C(=O)N(C(=O)NCCC(=O)NCc3ccccc3)[C@H]12`, for which the CS50 in the test on Escherichia coli [1] was 25 µM.

As for `CC(=O)O[C@@H]1C#C/C=C\C#CC[C@H]2C(=O)N(C(=O)NCCCCCN(C)C(=O)Cc3cccc4ccccc34)[C@H]12`, in the test with Escherichia coli [1], the CS50 is 25 µM.
